GPR7 antag – GPR7 receptor antagonists, primary screen, cell-based, fluorescence, single concentration | 290,000 tested, 1.1% active | inhibition, % at 4.4 µM | GPR7-expressing cells, fluorescence antagonist assay; in the data active means inhibition above about 16%, passing the limit was not always enough;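 further: cells stimulated with the agonist NPW; 0% = agonist with vehicle and 100% = vehicle without agonist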
TAAR1 antagonist – human TAAR1 antagonists, primary screen, Fluo-8 calcium fluorescence, CHO RD-HGA16 cells. Trace amine-associated receptor 1 (Homo sapiens), Q96RJ0. antagonist. inhibition, % at 3 µM. 360,000 tested, 1.5% active;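 active means inhibition above a per-plate cutoff, the mean inhibition of test compounds on that plate plus 3 SD, cut at about 49% in these data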;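 further: 0% = DMSO plus EC80 beta-PEA response and 100% = DMSO alone without agonist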
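Test system: CHO RD-HGA16 cells bearing hTAAR1 | Reagent: β-PEA, EC80 | Compound dosing: 3 µM, single point | Schedule: Dye loading 75 min at 37 °C, then 30 min room temperature | Signal: Calcium fluorescence with Fluo-8 | Evaluation: Percent inhibition of PEA-evoked calcium signal, max/basal emission ratio | Control set: DMSO-only wells and EC80 β-PEA-stimulated wells | Repeats: Singlicate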
DAGLB inh – DAGLB lipase inhibitors, primary screen, biochemical, fluorescence, HTS | Diacylglycerol lipase-beta (Homo sapiens), Q8NCG7 | HEK293T DAGLB membrane lysate, EnzChek fluorogenic substrate | inhibition, % at 5.17 µM | 340,000 tested, 0.059% active | AID 504411, 2011; in the data active means inhibition above about 34%;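 further: 0% = enzyme with vehicle and 100% = wells lacking enzyme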
Target sequence (Q8NCG7 whole entry, looked up): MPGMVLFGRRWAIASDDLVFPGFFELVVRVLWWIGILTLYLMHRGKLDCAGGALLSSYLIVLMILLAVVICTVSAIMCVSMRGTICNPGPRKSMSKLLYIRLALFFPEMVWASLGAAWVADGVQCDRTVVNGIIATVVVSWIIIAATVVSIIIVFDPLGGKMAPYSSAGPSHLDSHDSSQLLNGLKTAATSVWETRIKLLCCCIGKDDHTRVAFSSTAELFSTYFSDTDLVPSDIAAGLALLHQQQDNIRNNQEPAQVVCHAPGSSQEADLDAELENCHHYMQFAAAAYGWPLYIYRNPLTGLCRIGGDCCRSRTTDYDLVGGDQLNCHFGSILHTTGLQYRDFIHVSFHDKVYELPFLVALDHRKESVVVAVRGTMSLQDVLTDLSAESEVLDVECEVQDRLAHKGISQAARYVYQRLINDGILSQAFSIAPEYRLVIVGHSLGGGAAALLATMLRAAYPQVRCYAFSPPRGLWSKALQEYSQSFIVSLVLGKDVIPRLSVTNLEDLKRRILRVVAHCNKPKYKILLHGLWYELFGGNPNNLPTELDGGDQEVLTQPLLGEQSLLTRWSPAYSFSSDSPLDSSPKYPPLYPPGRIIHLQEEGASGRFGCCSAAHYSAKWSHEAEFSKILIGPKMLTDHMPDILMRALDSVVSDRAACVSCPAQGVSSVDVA
TAAR1 ag – human TAAR1 agonists, primary screen, Fluo-8 calcium fluorescence, CHO RD-HGA16 cells; Trace amine-associated receptor 1 (Homo sapiens), Q96RJ0; vehicle wells 0%, saturating PEA agonist 100%; activation, % at 3 µM; 360,000 tested, 0.99% active; AID 624467, 2012;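 active means activation above the mean activation of all test compounds in the run plus 3 SD, cut at about 38% in these data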
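System: CHO-derived RD-HGA16 cells with stable Gα16 and human TAAR1 / Times: 17-24 h plating, Fluo-8 75 min 37 °C, 30 min RT / Technique: calcium-sensitive Fluo-8 signal, excitation 470-495, emission 515-575 nm / Measure: % activation relative to PEA EC100 response / Benchmarks: DMSO and PEA EC100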
MPTP block – mitochondrial permeability transition pore inhibitors, primary screen, biochemical, isolated mouse mitochondria, absorbance. inhibition, % at 10 µM. 360,000 tested, 1.4% active. Ca2+ swelling absorbance, 30 min;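 active means inhibition of 50% or more, scaled per plate between neutral and stimulator controls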;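 further: 0% = DMSO wells given calcium and 100% = 1 mM EGTA wells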
TAAR1 nonsel count – nonselective antagonists in TAAR1 counter-screen cells, counter-screen for hTAAR1 antagonist project, cell-based, fluorescence, calcium; shares compounds with TAAR1 antagonist; counterscreen cell line, antagonist mode; inhibition, % at 3 µM; 2,400 tested, 77% active; AID 651780, 2012; in the data active means inhibition above about 22%;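 further: CHO-Ga16 host cells stimulated with ATP at an EC80 level; 0% = agonist EC80 plus vehicle and 100% = vehicle without agonist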
TAAR1 ant conf – human TAAR1 antagonists, retest of hits, confirmation, cell-based, fluorescence; shares compounds with TAAR1 antagonist; 2,400 tested, 40% active; TAAR1-expressing cells, fluorescence antagonist read-out; inhibition, % at 3 µM; in the data active means inhibition above about 49%;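 further: CHO-Ga16 host cells challenged with agonist PEA near its EC80; 0% = agonist at EC80 plus vehicle and 100% = vehicle with no agonist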
Ga16 ag counter – calcium activation in Ga16-expressing cells, counter-screen for TAAR1 antagonist project, cell-based, fluorescence | shares compounds with TAAR1 antagonist | agonist counterscreen | activation, % at 3 µM | 2,400 tested, 18% active; in the data active means activation above about 12%;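 further: 0% = vehicle wells and 100% = saturating stimulus response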
TAAR1 ag counter – TAAR1 activation by candidate antagonists – cell-based, fluorescence, counter-screen for TAAR1 antagonist project; AID 651955, 2012; hTAAR1 cell line, agonist mode; 2,400 tested, 2% active; activation, % at 3 µM; shares compounds with TAAR1 antagonist; in the data active means activation above about 37%;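 further: CHO cells stably expressing TAAR1 with calcium dye readout; 0% = DMSO vehicle and 100% = full agonist response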
An asterisk follows results filed as active; · = no result given. A selection: hits, their analogues and other compounds. The true share with any hit is near 4%.

SMILES	GPR7 antag	TAAR1 antagonist	DAGLB inh	TAAR1 ag	MPTP block	TAAR1 nonsel count	TAAR1 ant conf	Ga16 ag counter	TAAR1 ag counter
CCOc1ccc(C(C(=O)NCC2CCCO2)N(CCc2cccc(C)c2)C(=O)c2snc(C(N)=O)c2N)cc1 (centres undefined)	-28	67*	-1	28	0	34*	53*	16*	39*
O=C(Nc1cccc(S(=O)(=O)N2CCCCCC2)c1)c1ccc(Cl)nc1	·	54*	-2	9	4	27*	37	8	7
CCN(CC)S(=O)(=O)c1ccc(N2CCOCC2)c(NC(=O)c2cccc(C#N)c2)c1	-1	104*	-1	-3	1	8	2	0	5
CC1(C)c2[nH]c3ccccc3c2C[C@@H]2C(=O)N(Cc3ccc(F)cc3)C(=O)N21	·	67*	0	23	1	34*	50*	7	10
Cn1c(N)c(C(=O)COC(=O)c2ccc(F)cc2Cl)c(=O)n(C)c1=O	·	7	-2	28	0	·	·	·	·
O=c1nc(/C=C/c2ccc(-c3ccc(F)cc3)o2)cc(C(F)(F)F)[nH]1	-5	·	·	·	·	·	·	·	·
CC(=O)Nc1cc(-c2ccccc2F)cn2c(-c3ccccc3)cnc12	·	68*	·	4	-1	28*	47	10	14
CCCCCCN1C[C@@H](n2cc(-c3ccc(F)cc3)nn2)[C@H](O)C[C@@H]1c1ccccc1	·	6	-4	1	-1	·	·	·	·
CCN(CC)CCNC(=O)c1ccc(Cl)c(S(=O)(=O)Nc2ccccc2OC)c1	11	9	1	8	0	·	·	·	·
COc1cccc(NC(=O)CCSc2ccc3ccccc3n2)c1	1	76*	-8	-3	3	8	14	3	-1
Cc1noc(C)c1CCC(=O)Nc1cc(C(=O)O)ccc1Cl	·	-18	-1	2	-2	·	·	·	·
Cc1cccc2cc(C#N)c(NCCNC(=O)c3ccccc3)nc12	·	14	-2	3	-1	·	·	·	·
CN(C)c1ncnc2c1ncn2[C@H]1CN(Cc2ccc(Cl)cc2)C[C@@H](CO)O1	·	-14	·	1	-1	·	·	·	·
CN1C(=O)CSc2ccc(NC(=O)Nc3ccccn3)cc21	4	70*	2	16	5	21	49*	8	7
COc1ccc(S(=O)(=O)NNS(=O)(=O)c2ccc(OC)c(OC)c2)cc1OC	·	·	·	·	0	·	·	·	·
Nc1nc2ncccn2c1-c1ccc(F)c(F)c1	·	-12	·	4	-2	·	·	·	·
COc1ccccc1N(C(=O)CCl)c1cn(C(C)=O)c2ccccc12	-13	-3	1	1	1	·	·	·	·
CC(C(=O)OCC(=O)Nc1ccccc1OC(F)F)N1C(=O)C2CC=CCC2C1=O (centres undefined)	·	-23	-1	6	4	·	·	·	·
COc1ccc(-c2[nH]c3ccccc3c2SCCNC(=O)c2ccccc2)cc1	0	70*	1	2	1	23*	41	5	5
O=C(CN1CCN(c2ccccc2O)CC1)Nc1cc(S(=O)(=O)N2CCCC2)ccc1Cl	·	-20	0	5	-1	·	·	·	·
COc1ccc(C(=O)Nc2nc(CC(=O)NCCc3ccccc3OC)cs2)cc1	·	57*	0	11	-4	27*	44	7	5
COc1cc(/C=C/C(C)=NNc2ccccc2)ccc1O	·	-13	1	3	0	·	·	·	·
COc1cccc(N2CCN(C(=O)CCCCCNc3nc(=S)[nH]c4ccccc34)CC2)c1	-13	59*	0	11	-4	19	37	8	11
COc1ccc(C(=O)OCC(=O)c2ccco2)cc1[N+](=O)[O-]	·	5	-2	2	2	·	·	·	·
COc1ccc2nc(NC(=O)C3CCN(S(=O)(=O)c4cccc5nsnc45)CC3)sc2c1	-15	61*	2	22	-1	34*	56*	11	11
SMILES	GPR7 antag	TAAR1 antagonist	DAGLB inh	TAAR1 ag	MPTP block	TAAR1 nonsel count	TAAR1 ant conf	Ga16 ag counter	TAAR1 ag counter
CCOc1ccccc1NC(=O)c1cc(-c2cc(OC)c(OC)c(OC)c2)nc2ccccc12	-37	59*	-11	6	-1	29*	51*	4	2
COc1cc(/C=N\Nc2cc(=O)n(C)c(=O)n2C)ccc1O	-4	-6	0	6	-1	·	·	·	·
CCOC(=O)[C@@H]1[C@H]2COc3cc(OC)ccc3[C@H]2N2C(=O)N(c3cccc(F)c3)C(=O)[C@]12C	·	14	-9	8	1	·	·	·	·
CC(=O)c1ccc(NC(=O)C2CC2c2ccccc2)cc1 (centres undefined)	·	-16	0	0	6	·	·	·	·
CC1=C(C(=O)Nc2cc(C(=O)N3CCN(c4cccc(C)c4C)CC3)ccc2C)SCCO1	-7	62*	-3	6	0	34*	46	5	4
O=C(N/N=C/c1ccc2ncccc2c1)c1cc(-c2cccs2)nc2ccccc12	3	57*	-10	3	1	27*	44	5	15
C[C@@H]1CN([C@@H](C)CO)C(=O)c2cc(Br)cnc2O[C@H]1CN(C)C(=O)Nc1ccccc1	·	-1	2	0	0	·	·	·	·
CC1(C(=O)NS(=O)(=O)c2ccc(Br)cc2)CCN1C(=O)c1cccc(F)c1 (centres undefined)	·	-1	·	0	0	·	·	·	·
COc1cccc(-c2csc(N3CCN(C(=O)Nc4ccc(F)cc4)CC3)n2)c1	-1	79*	-2	11	22	55*	64*	11	6
O=C(CN1C(=O)COc2ccc(S(=O)(=O)N3CCCC3)cc21)NC1CC1	4	17	-1	0	0	·	·	·	·
COc1ccc(C(CCNCc2ccccc2)c2ccc(F)cc2)cc1 (centres undefined)	24	19	-3	25	2	·	·	·	·
COC(=O)/C=C/c1ccccc1CN1[C@@H](CC(=O)OC)c2ccccc2S1(=O)=O	·	107*	1	7	0	-2	10	3	5
